Here are results for two compounds from ChEMBL document CHEMBL3286252, “Synthesis, biological evaluation and structure-activity relationship of new GABA uptake inhibitors, derivatives of 4-aminobutanamides” (Eur J Med Chem, 2014).

Activity calls are given as the source filed them.

Data set [1] has as its system Mus musculus. Put plainly: Anticonvulsant activity against pentylenetetrazole-induced seizure in albino Swiss (CD-1) mouse assessed as decrease in seizure episodes at 100 mg/kg, ip administered 60 mins prior to PTZ challenge. The format is functional. The settings on record: route intraperitoneal. In a few lines:
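Male CD-1 mice, 18–22 g, given compound or vehicle i.p. 60 min before PTZ 100 mg/kg s.c. Each mouse observed alone for 30 min for clonic seizures: whole-body clonus over 3 s with loss of righting reflex. Read-outs: latency to first clonus, number of seizure episodes, and deaths within 30 min. Groups of 7–10 mice, compared with vehicle.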

For data set [2], the system named is Mus musculus. Put plainly: Anticonvulsant activity against pentylenetetrazole-induced seizure in albino Swiss (CD-1) mouse assessed as decrease in mortality rate at 30 to 100 mg/kg, ip administered 60 mins prior to PTZ challenge. It counts as functional, organism-based. In a few lines: (§1)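 Male CD-1 mice (18–22 g) given compound or vehicle i.p. 60 min before PTZ 100 mg/kg s.c. Each mouse was then caged alone and watched for 30 min for clonic seizures, meaning whole-body clonus lasting >3 s with loss of righting reflex. Recorded: latency to first clonus, number of seizure episodes, and deaths within 30 min. Analysis: ANOVA/Dunnett or t-test; mortality by Fisher's exact test; 7–10 mice per group.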

The test system of data set [3] is Mus musculus. Put plainly: Toxicity in albino Swiss (CD-1) mouse assessed as decrease in locomotor activity at 30 mg/kg, ip after 60 mins. On the set-up: dose 30 mg/kg, route intraperitoneal. The format is organism-based. The settings on record: in vivo, 1 h. In a few lines:
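Mice were pretreated i.p. with 30 mg/kg or vehicle (1% Tween 80) 60 min before testing. Each was placed alone in an IR-beam activity cage (40×40×31 cm) in a sound-attenuated room. Beam interruptions were counted over 30 min in five 6-min intervals. Analysis: repeated-measures ANOVA with Bonferroni.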

Data set [4] in a line: Retardation factor of the compound using 25%NH3/MeOH/DCM/PE at ratio of 45:225:600:90 as solvent system by thin layer chromatography. It counts as physicochemical.
Data set [5] deals with Mus musculus. Put plainly: Anticonvulsant activity in albino Swiss (CD-1) mouse assessed as current intensity required to induce 50% tonic hind limb extensions at 100 mg/kg, ip after 60 mins by electroconvulsive threshold test (reference value: 6.61 mA). It counts as functional, Hindlimb. Particulars: route intraperitoneal.
In data set [6] the test system is Mus musculus. Put plainly: Anticonvulsant activity in albino Swiss (CD-1) mouse assessed as protection against electrically-induced tonic hind limb extension at 30 to 100 mg/kg measured after single electroshock by maximal electroshock test. The format is functional, organism-based. Particulars: Hindlimb. In a few lines:
(§2)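 Mice received a 25 mA, 0.2 s stimulus through auricular electrodes. The endpoint was tonic extension of the hind limbs after a single shock, scored in vehicle- and drug-treated groups.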
(In general: Protection in the maximal electroshock model is a classic sign of anticonvulsant action.)

The test system of data set [7] is Mus musculus. Put plainly: Anticonvulsant activity against pentylenetetrazole-induced seizure in albino Swiss (CD-1) mouse assessed as prolongation of latency time to first seizure episode at 100 mg/kg, ip administered 60 mins prior to PTZ challenge. The format is functional. The settings on record: route intraperitoneal. In outline:
as §1

Data set [8] concerns Mus musculus. Put plainly: Anticonvulsant activity against pentylenetetrazole-induced seizure in albino Swiss (CD-1) mouse assessed as prolongation of latency time to first seizure episode at 30 mg/kg, ip administered 60 mins prior to PTZ challenge. It counts as functional, organism-based. Also noted: dose 30 mg/kg. In a few lines: as §1
The subject of data set [9] is Mus musculus. Put plainly: Anticonvulsant activity against pentylenetetrazole-induced seizure in albino Swiss (CD-1) mouse assessed as delay in onset of seizures at 15 mg/kg, ip administered 60 mins prior to PTZ challenge. It counts as functional. Particulars: route intraperitoneal. In a few lines: as §1
For data set [10], the system named is Mus musculus. Put plainly: Anticonvulsant activity against pentylenetetrazole-induced seizure in albino Swiss (CD-1) mouse assessed as delay in onset of seizures at 30 mg/kg, ip administered 60 mins prior to PTZ challenge. The settings on record: route intraperitoneal. It counts as functional. In outline:
as §1

The subject of data set [11] is Mus musculus. Put plainly: Anticonvulsant activity against pentylenetetrazole-induced seizure in albino Swiss (CD-1) mouse assessed as decrease in seizure episodes at 15 mg/kg, ip administered 60 mins prior to PTZ challenge. Particulars: route intraperitoneal. The format is functional. In a few lines:
as §1

Data set [12] concerns Mus musculus. Put plainly: Anticonvulsant activity against pentylenetetrazole-induced seizure in albino Swiss (CD-1) mouse assessed as decrease in mortality rate at 30 mg/kg, ip administered 60 mins prior to PTZ challenge. It counts as functional, organism-based. On the set-up: dose 30 mg/kg. In outline: as §1
Data set [13] relates to Mus musculus. Put plainly: Anticonvulsant activity against pilocarpine-induced seizure in albino Swiss (CD-1) mouse assessed as prolongation of latency time to seizures at 70 mg/kg, ip administered 60 mins before pilocarpine challenge. It counts as functional. Particulars: route intraperitoneal. In a few lines:
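CD-1 mice received compound or vehicle (1% Tween 80) i.p. 60 min before pilocarpine 400 mg/kg i.p. Scopolamine butylbromide 1 mg/kg i.p. was given 45 min before pilocarpine. 7–8 mice per group; Student's t-test versus vehicle; mean ± SEM.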

The subject of data set [14] is Mus musculus. Put plainly: Anticonvulsant activity against pilocarpine-induced seizure in albino Swiss (CD-1) mouse assessed as prolongation of latency time to death at 70 mg/kg, ip administered 60 mins before pilocarpine challenge. It counts as functional. The settings on record: route intraperitoneal. In a few lines: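 Male CD-1 mice dosed i.p. with compound or vehicle (1% Tween 80). Scopolamine butylbromide 1 mg/kg i.p. given 45 min before pilocarpine; pilocarpine 400 mg/kg i.p. given 60 min after compound. Observed 1 h. Latency to tonic-clonic seizure and latency to death recorded, cut-off 60 min. 7–8 mice per group, mean ± SEM, Student's t-test against vehicle.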

Data set [15] relates to Mus musculus. Put plainly: Anticonvulsant activity in albino Swiss (CD-1) mouse assessed as protection against seizures at 100 mg/kg, ip after 60 mins by electroconvulsive threshold test. The format is functional, organism-based. Also noted: dose 100 mg/kg.
The subject of data set [16] is Mus musculus. Put plainly: Toxicity in albino Swiss (CD-1) mouse assessed as mortality at 100 mg/kg, ip measured after single electroconvulsive electroshock exposure. It counts as organism-based. On the set-up: dose 100 mg/kg, route intraperitoneal. Particulars: in vivo. In a few lines: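 Male CD-1 mice given 100 mg/kg i.p. 60 min before electroconvulsive threshold testing. Groups shocked at graded currents to give 10–90% of animals with seizures; CS50 for tonic hind-limb extension estimated by log-probit. Mortality noted after a single electroconvulsive shock, compared with controls.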

Data set [17] relates to Mus musculus. Put plainly: Anticonvulsant activity in albino Swiss (CD-1) mouse assessed as protection against electrically-induced tonic hind limb extension at 30 mg/kg by maximal electroshock test. The format is functional, organism-based. On the set-up: dose 30 mg/kg. The settings on record: Hindlimb. In a few lines: as §2
Data set [18] concerns Mus musculus. Put plainly: Anticonvulsant activity in albino Swiss (CD-1) mouse assessed as decrease in animals with tonic hind limb extensions at 100 mg/kg by maximal electroshock test. The settings on record: Hindlimb. The format is functional. In outline:
as §2

Data set [19] in a line: Toxicity in albino Swiss (CD-1) mouse assessed as mortality at 100 mg/kg measured after electroshock exposure. On the set-up: dose 100 mg/kg. The format is organism-based. Particulars: in vivo, read-out: Activity. In a few lines: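 Male CD-1 mice given 100 mg/kg i.p. 60 min before the maximal electroshock test. Stimulus 25 mA for 0.2 s through auricular electrodes; endpoint tonic hind-limb extension. Deaths after the shock compared with the vehicle group.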

With `NCCC(C(=O)NCc1ccccc1Cl)N1CCN(C(c2ccccc2)c2ccccc2)CC1` (stereo unspecified), the inhibition in vivo at 100 mg/kg in data set [1] stood at 53%. Also, the inhibition result in data set [2] is “Active”. Moreover, the Activity result in [3] is given as “Non-toxic”; in data set [7] it was 100%. The Rf in [4] turned out to be 0.18. The CS50 in data set [5] stood at 6.22 mA. The result in [6] and in data set [8] was inactive.
As for `NCCC(C(=O)NCc1ccc(Cl)cc1)N1CCN(C(c2ccccc2)c2ccccc2)CC1` (stereo unspecified), the Activity in [9] is listed as 58%; in data set [10], 217%; in data set [13], 113.4%; in data set [14], 71.1%; in data set [3], “Toxic”; in data set [16], “Toxic”. Moreover, the inhibition in vivo at 15 mg/kg in data set [11] was 58%. Besides, the inhibition result in [12] was “Active”. The Rf in data set [4] is listed as 0.14. For the same compound, the result in [15] and in [17] was inactive. Besides, the inhibition in vivo at 100 mg/kg in data set [18] was found to be 44%. In [19], the mortality was 65%.

In general, inhibition in vivo refers to the percentage by which the read-out fell short of the control.
